Measured values published in ChEMBL document CHEMBL1136393, “4-(3,4-dihydro-1H-isoquinolin-2yl)-pyridines and 4-(3,4-dihydro-1H-isoquinolin-2-yl)-quinolines as potent NR1/2B subtype selective NMDA receptor antagonists” (Bioorg Med Chem Lett, 2003).

Experiments:
Mus musculus = assay: In vivo effective dose in mice after intraperitoneal administration using standard sound induced seizures assay; format: functional; conditions: ip
In short: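 DBA/2 mice; compound given intraperitoneally 30 min before sound-induced seizure testing; ED50 in mg/kg.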

[1] = biological target: T1, Muscarinic acetylcholine receptor M1 (Rattus norvegicus, UniProt P08482); assay: Binding affinity towards muscarinic acetylcholine receptor M1 in […] using [3H]pirenzepine as radioligand
T1 sequence (P08482 whole entry): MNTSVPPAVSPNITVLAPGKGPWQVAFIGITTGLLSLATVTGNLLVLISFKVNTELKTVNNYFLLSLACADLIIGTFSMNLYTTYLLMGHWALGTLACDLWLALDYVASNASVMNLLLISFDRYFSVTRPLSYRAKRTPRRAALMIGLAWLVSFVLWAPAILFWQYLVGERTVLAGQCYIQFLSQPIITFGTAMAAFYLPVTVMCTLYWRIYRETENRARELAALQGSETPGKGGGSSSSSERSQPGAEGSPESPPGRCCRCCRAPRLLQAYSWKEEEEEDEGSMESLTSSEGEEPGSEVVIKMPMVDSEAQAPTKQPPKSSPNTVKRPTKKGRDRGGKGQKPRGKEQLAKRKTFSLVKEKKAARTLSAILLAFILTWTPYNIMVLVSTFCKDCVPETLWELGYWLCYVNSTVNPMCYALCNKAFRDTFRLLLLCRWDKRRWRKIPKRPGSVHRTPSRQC

[2] = biological target: T2, Adrenergic receptor alpha-1 (Rattus norvegicus, UniProt P15823+P23944+P43140); assay: Binding affinity towards Alpha-1 adrenergic receptor in rat brain using [3H]prazosin; format: tissue-based
T2 sequence (P15823 whole entry): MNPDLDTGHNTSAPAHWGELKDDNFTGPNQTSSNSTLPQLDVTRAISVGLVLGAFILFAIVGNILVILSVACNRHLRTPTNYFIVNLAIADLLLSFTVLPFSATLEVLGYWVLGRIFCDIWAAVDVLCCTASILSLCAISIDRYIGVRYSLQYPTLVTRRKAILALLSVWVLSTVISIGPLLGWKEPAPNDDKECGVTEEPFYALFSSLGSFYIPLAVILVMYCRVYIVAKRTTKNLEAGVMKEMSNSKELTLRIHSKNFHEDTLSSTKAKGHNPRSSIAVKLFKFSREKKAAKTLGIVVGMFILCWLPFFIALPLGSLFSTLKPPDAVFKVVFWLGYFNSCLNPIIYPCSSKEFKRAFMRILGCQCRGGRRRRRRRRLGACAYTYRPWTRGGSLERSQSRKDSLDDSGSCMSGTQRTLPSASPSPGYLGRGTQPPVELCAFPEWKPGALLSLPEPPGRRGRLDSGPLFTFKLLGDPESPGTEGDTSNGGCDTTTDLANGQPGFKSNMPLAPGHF
T2 sequence (P23944 whole entry): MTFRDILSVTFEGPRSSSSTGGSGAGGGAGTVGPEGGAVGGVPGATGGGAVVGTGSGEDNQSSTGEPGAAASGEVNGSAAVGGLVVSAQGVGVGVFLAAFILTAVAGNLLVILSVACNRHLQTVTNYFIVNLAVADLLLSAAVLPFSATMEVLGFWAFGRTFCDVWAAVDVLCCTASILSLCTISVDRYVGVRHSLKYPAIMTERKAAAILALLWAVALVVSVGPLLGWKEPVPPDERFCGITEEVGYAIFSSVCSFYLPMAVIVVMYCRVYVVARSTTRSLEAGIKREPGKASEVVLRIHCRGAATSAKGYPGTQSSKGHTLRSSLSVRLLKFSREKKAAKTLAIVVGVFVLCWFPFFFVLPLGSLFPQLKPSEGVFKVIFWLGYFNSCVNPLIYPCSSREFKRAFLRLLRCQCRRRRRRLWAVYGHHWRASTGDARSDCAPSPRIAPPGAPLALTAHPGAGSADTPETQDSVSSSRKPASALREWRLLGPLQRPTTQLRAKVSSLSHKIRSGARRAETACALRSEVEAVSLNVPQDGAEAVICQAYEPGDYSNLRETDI
T2 sequence (P43140 whole entry): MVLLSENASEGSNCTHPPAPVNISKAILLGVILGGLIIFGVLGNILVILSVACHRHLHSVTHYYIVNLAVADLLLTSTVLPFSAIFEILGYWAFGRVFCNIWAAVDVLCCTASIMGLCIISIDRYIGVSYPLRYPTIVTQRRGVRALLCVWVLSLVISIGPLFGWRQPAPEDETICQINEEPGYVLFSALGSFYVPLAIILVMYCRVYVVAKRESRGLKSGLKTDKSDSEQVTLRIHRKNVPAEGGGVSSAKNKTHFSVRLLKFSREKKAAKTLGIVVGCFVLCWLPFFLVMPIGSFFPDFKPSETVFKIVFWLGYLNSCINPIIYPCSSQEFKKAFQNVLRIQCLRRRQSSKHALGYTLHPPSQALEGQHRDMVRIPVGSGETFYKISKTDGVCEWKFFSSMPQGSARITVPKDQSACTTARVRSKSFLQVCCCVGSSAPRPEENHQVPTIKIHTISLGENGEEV

[3] = Inhibition of [3H]25-6981 binding to N-methyl-D-aspartate glutamate receptor 2B of rat brain
[4] = Binding affinity towards N-methyl-D-aspartate (NMDA) receptor in rat brain using [3H]-25-6981 as radioligand; format: tissue-based
[5] = biological target: T2, Adrenergic receptor alpha-1; assay: Binding affinity towards alpha receptor in rat brain using [3H]prazosin as radioligand; format: tissue-based
[6] = biological target: T1, Muscarinic acetylcholine receptor M1; assay: Binding affinity towards Muscarinic acetylcholine receptor M1 in […] using [3H]pirenzepine as radioligand

Row | Structure (SMILES) | ED50 (Mus musculus) [mg/kg] | Ki [1] [nM] | Ki [2] [nM] | Ki [3] [nM] | Ki [4] [nM] | Ki [5] [nM] | Ki [6] [nM]
1 | c1ccc2c(c1)CCN(c1ccncc1)C2 | 3 | 720 | 5800 | 8 | – | – | –
2 | Clc1cccc2c1CN(c1ccncc1)CC2 | – | 650 | 3800 | 26 | – | – | –
3 | COc1cc2c(cc1OC)CN(c1ccncc1)CC2 | – | – | – | 28000 | – | – | –
4 | Nc1cc(N2CCc3ccccc3C2)c2ccccc2n1 | – | – | – | – | 19 | 120 | –
5 | Cc1cc(N2CCc3ccccc3C2)cc(NCCO)n1 | 18 | – | – | – | 2 | 3500 | 6800
6 | Cc1cc(N2CCc3ccccc3C2)c2ccccc2n1 | – | – | – | 75 | – | – | –
7 | c1ccc2c(c1)CCN(c1ccnc3ccccc13)C2 | 25 | 2600 | 3200 | 29 | – | – | –
8 | OCCNc1ccnc(N2CCc3ccccc3C2)c1 | 13 | – | 2300 | 2 | – | – | –
9 | C[C@@H]([C@H](O)c1ccc(O)cc1)N1CCC(Cc2ccccc2)CC1 [(R,S)-IFENPRODIL] | 16 | – | 12 | – | – | – | –
10 | OCCNc1cc(N2CCc3ccccc3C2)c2ccccc2n1 | – | – | – | – | 22 | 1700 | 6700
11 | Nc1cc(N2CCc3ccccc3C2)ccn1 | – | – | – | – | 2 | 2100 | 400
12 | CCOC(=O)C(=O)Nc1cc(N2CCc3ccccc3C2)cc(C)n1 | – | – | – | – | 8 | 12000 | 11000
13 | Cc1cc(N2CCc3ccccc3C2)cc(NC(=O)CO)n1 | – | – | – | – | 15 | 20000 | 60000
14 | Clc1ccc2c(c1)CN(c1ccncc1)CC2 | – | 1000 | 1300 | 37 | – | – | –
15 | Cc1cc(N2CCc3ccccc3C2)cc(N)n1 | – | – | – | – | 4 | 1500 | 2600
16 | OCCNc1cc(N2CCc3ccccc3C2)nc2ccccc12 | < 12 | – | 430 | 3.5 | – | – | –
17 | Clc1cccc2c1CCN(c1ccncc1)C2 | 2 | 660 | 1500 | 8 | – | – | –
18 | Clc1ccc2c(c1)CCN(c1ccncc1)C2 | – | – | – | 230 | – | – | –
19 | Cc1cc(N2CCc3ccccc3C2)ccn1 | – | – | – | – | 8 | 5700 | –
20 | CC1CN(c2ccncc2)Cc2ccccc21 (stereo not given) | – | 900 | 2200 | 25 | – | – | –
